KCNK3 inh – human KCNK3 channel inhibition, primary screen; O14649; CHO-KCNK3 thallium flux, FluxOR fluorescence; stronger effect = lower value; B-score at 10 µM; 340,000 tested, 0.84% active; AID 602410;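 active = B-score under library mean minus 4 SD, starting fluorescence ratio at most library mean plus 5 SD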;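 also: more negative B-score means stronger inhibition of thallium flux through KCNK3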
KCNQ1 block – human KCNQ1 channel inhibition. CHO-K1 KCNQ1, FluxOR thallium flux fluorescence; stronger effect = higher value. B-score at 10 µM. P51787. AID 2642. 310,000 tested, 1.3% active;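 active = compounds whose thallium flux B-score, printed positive for inhibition, exceeds three library SD while starting fluorescence stays within three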;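 also: channel opened by potassium depolarization with thallium stimulus after 20 min compound exposure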
KCNK9 inh – inhibitors of human KCNK9 two-pore domain potassium channel. Q9NPC2. AID 488922. 310,000 tested, 1.2% active. B-score at 10 µM. HEK293 KCNK9, FluxOR thallium flux fluorescence; stronger effect = lower value;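 active = ratio B-score over 3 SD below the library mean, with starting fluorescence within 5 SD of its mean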;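 also: negative B-score means less thallium flux so channel inhibition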
hERG rescue – shields human hERG channel from block by proarrhythmic agents; Q12809; CHO-hERG, FluxOR thallium flux, dofetilide IC70 present; activation (rescue from dofetilide block), less the hit threshold, % at 10 µM; 310,000 tested, 0.51% active; AID 1511;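 active = activation above the mean of controls blocked by dofetilide plus 5 SD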;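 also: thallium influx through hERG after potassium depolarization seen as dye fluorescence rise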
KCNQ1 act – human KCNQ1 channel potentiation or activation; CHO-K1 KCNQ1, thallium flux FluxOR fluorescence; stronger effect = higher value; AID 2648; B-score at 10 µM; 310,000 tested, 0.35% active; P51787;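 active = fluorescence ratio B-score, a plate-corrected score, at least three library SD, with initial intensity B-score within 5 SD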
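Assay system: CHO-K1 cells stably expressing KCNQ1. Medium: assay buffer for compound exposure, DMSO matched across wells. Timing: 37 °C overnight plating, 90-min dark dye load, 20-min compound pretreatment. Signal: kinetic FluxOR fluorescence, 10 s baseline plus 110 s post-stimulus.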
Kir21 block – inhibitors of mouse Kir2.1 inward-rectifier potassium channel; HEK293-Kir2.1, FluxOR thallium flux fluorescence; stronger effect = lower value; B-score at 10 µM; 310,000 tested, 0.85% active; P35561; AID 1672;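 active = fluorescence ratio B-score at or below minus 3 SD of library scores, with starting-brightness B-score within 2 SD, cut at about -4.2 in these data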;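 also: channel flux triggered by added potassium and thallium sulfate stimulus; B-score of peak minus minimum fluorescence over baseline after thallium stimulus; more negative B-score means stronger Kir2.1 block with less thallium influx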
Target sequence (P35561 whole entry, looked up): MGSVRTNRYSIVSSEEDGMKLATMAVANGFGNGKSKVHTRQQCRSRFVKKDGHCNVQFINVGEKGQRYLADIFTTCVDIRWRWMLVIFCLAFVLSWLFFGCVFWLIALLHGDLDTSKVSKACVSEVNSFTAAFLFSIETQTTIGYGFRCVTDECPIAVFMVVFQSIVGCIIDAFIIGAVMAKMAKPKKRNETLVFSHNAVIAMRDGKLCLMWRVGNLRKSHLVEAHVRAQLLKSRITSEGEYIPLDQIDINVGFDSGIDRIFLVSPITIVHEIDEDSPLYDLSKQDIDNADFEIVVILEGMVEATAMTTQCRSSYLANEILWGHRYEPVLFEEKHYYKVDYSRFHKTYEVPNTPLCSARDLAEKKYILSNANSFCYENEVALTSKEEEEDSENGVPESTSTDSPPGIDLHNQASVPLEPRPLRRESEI
KCNK9 inh conf – confirmation of human KCNK9 potassium channel inhibitors; shares compounds with KCNK9 inh; HEK293 KCNK9 cells, FluxOR thallium flux fluorescence; inhibition, % at 10 µM; 4,900 tested, 43% active; AID 492992;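 active = thallium signal inhibited by more than 5 SD of the compound-free buffer control wells, on both duplicate plates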
Kir2-1 spec – tests whether KCNK9 modulators also affect mouse Kir2.1; shares compounds with KCNK9 inh; Kir2.1 cells, FluxOR thallium flux fluorescence; inhibition, % at 10 µM; 4,900 tested, 4% active;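 active = thallium signal drop more than 5 SD beyond the mean of the no-compound control wells, seen in both duplicate plates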;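 also: signal is fluorescence rise after thallium addition divided by baseline fluorescence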
KCNK9 uninduced – second counter-screen for KCNK9 modulators: effect in non-induced cells; shares compounds with KCNK9 inh; inhibition, % at 10 µM; 4,900 tested, 40% active; non-induced KCNK9-HEK293, FluxOR thallium flux;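 active = thallium signal drop beyond 5 SD of the untreated control mean, on both duplicate plates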
A number is an active result. In the library only some 3.7% were active in any assay of this set; here they are far more common.

Results for Cc1ccc(SCC(=O)c2cc(C)c(O)c(C)c2)cc1 ?
KCNK3 inh: inactive; KCNQ1 block: inactive; KCNK9 inh: inactive; hERG rescue: inactive; KCNQ1 act: inactive; Kir21 block: inactive

How did COC(=O)c1cc2occc2n1Cc1nc(-c2cccc(Cl)c2)oc1C do in these assays?
KCNK3 inh: inactive; KCNQ1 block: inactive; KCNK9 inh: -9.3; hERG rescue: inactive; KCNQ1 act: inactive; Kir21 block: inactive; KCNK9 inh conf: inactive; Kir2-1 spec: inactive; KCNK9 uninduced: 24%

What do the screens show for `CCCCCCCCC(=O)N/N=C(\C)c1ccc(O)cc1O`?
KCNK3 inh: inactive; KCNQ1 block: inactive; KCNK9 inh: -10; hERG rescue: inactive; KCNQ1 act: inactive; Kir21 block: inactive; KCNK9 inh conf: 57%; Kir2-1 spec: inactive; KCNK9 uninduced: 42%

What do the screens show for `O=c1c2ccccc2c(-c2cccc(C(F)(F)F)c2)nn1-c1ccccc1`?
KCNK3 inh: inactive; KCNQ1 block: inactive; KCNK9 inh: -8.8; hERG rescue: inactive; KCNQ1 act: inactive; Kir21 block: inactive; KCNK9 inh conf: 38%; Kir2-1 spec: inactive; KCNK9 uninduced: 43%

What do the screens show for `O=C(OCCOc1cccc(Cl)c1)c1cc(S(=O)(=O)N2CCOCC2)ccc1F`?
KCNK3 inh: inactive; KCNQ1 block: inactive; KCNK9 inh: inactive; hERG rescue: inactive; KCNQ1 act: inactive; Kir21 block: inactive

What do the screens show for `Cc1c(N2C(=O)c3ccccc3C2=O)c(=O)n(-c2ccccc2)n1C`?
KCNK3 inh: inactive; KCNQ1 block: inactive; KCNK9 inh: inactive; hERG rescue: inactive; KCNQ1 act: inactive; Kir21 block: inactive

How did Cc1ccc(Sc2nnc(Cc3ccccc3)c3ccccc23)cc1 do in these assays?
KCNK3 inh: inactive; KCNQ1 block: inactive; KCNK9 inh: -13; hERG rescue: inactive; KCNQ1 act: inactive; Kir21 block: inactive; KCNK9 inh conf: 70%; Kir2-1 spec: inactive; KCNK9 uninduced: 42%

How did Cc1ccccc1Nc1ncnc2c1cnn2-c1ccccc1 do in these assays?
KCNK3 inh: inactive; KCNQ1 block: inactive; KCNK9 inh: -9.5; hERG rescue: inactive; KCNQ1 act: inactive; Kir21 block: inactive; KCNK9 inh conf: inactive; Kir2-1 spec: inactive; KCNK9 uninduced: inactive

How did O=C(c1cnc(Cl)c(Cl)c1)N1CCC(Cc2ccccc2)CC1 do in these assays?
KCNK3 inh: inactive; KCNQ1 block: inactive; KCNK9 inh: inactive; hERG rescue: inactive; KCNQ1 act: inactive; Kir21 block: inactive; KCNK9 inh conf: inactive; Kir2-1 spec: inactive; KCNK9 uninduced: inactive

How did O=C(Cc1coc2ccc3ccccc3c12)NC1CCCc2ccccc21 (stereo not drawn) do in these assays?
KCNK3 inh: inactive; KCNQ1 block: inactive; KCNK9 inh: -11; hERG rescue: inactive; KCNQ1 act: inactive; Kir21 block: inactive; KCNK9 inh conf: 66.0%; Kir2-1 spec: inactive; KCNK9 uninduced: 36.5%

How did O=C(COc1ccc(C(=O)c2ccccc2)cc1)NCc1ccc(F)cc1 do in these assays?
KCNK3 inh: inactive; KCNQ1 block: inactive; KCNK9 inh: inactive; hERG rescue: inactive; KCNQ1 act: inactive; Kir21 block: inactive

Results for CCN(CC(=O)NCc1ccc(Cl)cc1)C(=O)CSc1ccc(Br)cc1 ?
KCNK3 inh: inactive; KCNQ1 block: inactive; KCNK9 inh: inactive; hERG rescue: inactive; KCNQ1 act: inactive; Kir21 block: inactive

Results for CCCOc1ccc(-c2c(=O)n(O)c3ccccc3[n+]2[O-])cc1 ?
KCNK3 inh: inactive; KCNQ1 block: inactive; KCNK9 inh: -8.9; hERG rescue: 28; KCNQ1 act: inactive; Kir21 block: inactive; KCNK9 inh conf: inactive; Kir2-1 spec: inactive; KCNK9 uninduced: inactive

What do the screens show for `COc1cccc(NC(=O)c2sc3nc(N4CCOCC4)c4c(c3c2N)CCCC4)c1`?
KCNK3 inh: inactive; KCNQ1 block: inactive; KCNK9 inh: -11; hERG rescue: inactive; KCNQ1 act: inactive; Kir21 block: inactive; KCNK9 inh conf: inactive; Kir2-1 spec: inactive; KCNK9 uninduced: inactive

How did COc1ccccc1-c1nc(C#N)c(N2CCN(c3ccccc3)CC2)o1 do in these assays?
KCNK3 inh: inactive; KCNQ1 block: inactive; KCNK9 inh: -12; hERG rescue: inactive; KCNQ1 act: inactive; Kir21 block: inactive; KCNK9 inh conf: 44%; Kir2-1 spec: inactive; KCNK9 uninduced: inactive

What do the screens show for `Cc1cc(=O)n(C2CCS(=O)(=O)C2)[nH]1` (stereo not drawn)?
KCNK3 inh: inactive; KCNQ1 block: inactive; KCNK9 inh: inactive; hERG rescue: inactive; KCNQ1 act: inactive; Kir21 block: inactive

Results for CN(CCCC1CCCC1)C(=O)c1cc(COc2c(F)cccc2F)on1 ?
KCNK3 inh: inactive; KCNQ1 block: inactive; KCNK9 inh: inactive; hERG rescue: inactive; KCNQ1 act: inactive; Kir21 block: inactive; KCNK9 inh conf: inactive; Kir2-1 spec: inactive; KCNK9 uninduced: 22.5%

Results for CC1C=CCC2C(=O)N(c3cccc(C(=O)Nc4ccc(F)cc4)c3)C(=O)C12 (stereo not drawn) ?
KCNK3 inh: inactive; KCNQ1 block: inactive; KCNK9 inh: inactive; hERG rescue: inactive; KCNQ1 act: inactive; Kir21 block: inactive

What do the screens show for `CC1CCN(Cc2nnnn2CCCC(=O)N(C)C2CCOC2)CC1` (stereo not drawn)?
KCNK3 inh: inactive; KCNQ1 block: inactive; KCNK9 inh: inactive; hERG rescue: inactive; KCNQ1 act: inactive; Kir21 block: inactive

Results for Cn1c(-c2ccccc2)cnc1NCc1ccc(-c2ccccc2)cc1 ?
KCNK3 inh: inactive; KCNQ1 block: inactive; KCNK9 inh: inactive; hERG rescue: inactive; KCNQ1 act: inactive; Kir21 block: inactive

Results for O=C(O)C1CCCCC1C(=O)Nc1ccc(S(=O)(=O)N2CCCCC2)cc1 (stereo not drawn) ?
KCNK3 inh: inactive; KCNQ1 block: inactive; KCNK9 inh: inactive; hERG rescue: inactive; KCNQ1 act: inactive; Kir21 block: inactive

What do the screens show for `Cc1ccsc1C(=O)N(c1nc2ccccc2s1)c1c(C)cccc1C`?
KCNK3 inh: inactive; KCNQ1 block: inactive; KCNK9 inh: inactive; hERG rescue: inactive; KCNQ1 act: inactive; Kir21 block: inactive

What do the screens show for `C=CCC1C=C(Cc2ccccc2)CC(CC=C)N1` (stereo not drawn)?
KCNK3 inh: inactive; KCNQ1 block: inactive; KCNK9 inh: inactive; hERG rescue: inactive; KCNQ1 act: inactive; Kir21 block: inactive

Screening results (PubChem)
